Measured values taken from ChEMBL document CHEMBL4732060, “Cytotoxic triterpenoid-safirinium conjugates target the endoplasmic reticulum” (Eur J Med Chem, 2021).

Legend:
A-375 = assay: Cytotoxicity against human A-375 cells assessed as reduction in cell viability measured after 72 hrs by SRB assay; assay type: functional, cell-based; conditions: A-375, 72 h
HT-29 = assay: Cytotoxicity against human HT-29 cells assessed as reduction in cell viability measured after 72 hrs by SRB assay; assay type: functional, cell-based; conditions: HT-29, 72 h
MCF7 = assay: Cytotoxicity against human MCF7 cells assessed as reduction in cell viability measured after 72 hrs by SRB assay; assay type: functional, cell-based; conditions: MCF7, 72 h
A2780 = assay: Cytotoxicity against human A2780 cells assessed as reduction in cell viability measured after 72 hrs by SRB assay; assay type: functional, cell-based; conditions: A2780, 72 h
FaDu = assay: Cytotoxicity against human FaDu cells assessed as reduction in cell viability measured after 72 hrs by SRB assay; assay type: functional, cell-based
NIH3T3 = assay: Cytotoxicity against mouse NIH3T3 cells assessed as reduction in cell viability measured after 72 hrs by SRB assay; assay type: cell-based; conditions: NIH3T3, 72 h
How it was run: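 Sulforhodamine B assay on human tumour lines A375 (epithelial melanoma), HT29 (colorectal adenocarcinoma), MCF-7 (breast adenocarcinoma), A2780 (ovarian carcinoma) and FaDu (squamous cell carcinoma). Non-malignant NIH 3T3 (mouse fibroblasts) and HEK293 (human embryonic kidney) cells were also tested. EC50 values are given as mean ± standard mean error.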

[1] = Drug uptake in human A-375 cells measured after 24 hrs by fluorescence imaging analysis; assay type: ADME, cell-based; conditions: a-375, 24 h
How it was run: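 Fluorescence imaging of cells after a prolonged 24 h incubation with compound, to judge entry into the cells.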

Row | SMILES | EC50 (A-375) [µM] | EC50 (HT-29) [µM] | EC50 (MCF7) [µM] | EC50 (A2780) [µM] | EC50 (FaDu) [µM] | EC50 (NIH3T3) [µM] | Drug uptake [1]
1 | CC[N+]1(CC)CN2C(=N1)C(C(=O)N1CCN(C(=O)[C@]34CCC(C)(C)C[C@H]3C3=CC[C@@H]5[C@@]6(C)CC[C@H](OC(C)=O)C(C)(C)[C@@H]6CC[C@@]5(C)[C@]3(C)CC4)CC1)=Cc1ccccc12 | 21.4 | 26.2 | 19.8 | 21.4 | 18.1 | 18.4 | –
2 | C=C(C)[C@@H]1CC[C@]2(C(=O)N3CCN(C(=O)C4=C(C)C=C(C)N5C[N+](CC)(CC)N=C45)CC3)CC[C@]3(C)[C@H](CC[C@@H]4[C@@]5(C)CC[C@H](OC(C)=O)C(C)(C)[C@@H]5CC[C@]43C)[C@@H]12 | 26.2 | > 30 | 26.3 | 21.6 | > 30 | 22.4 | –
3 | CC[N+]1(CC)CN2C(=N1)C(C(=O)NCCNC(=O)[C@]13CCC(C)(C)C[C@H]1C1=CC[C@@H]4[C@@]5(C)CC[C@H](OC(C)=O)C(C)(C)[C@@H]5CC[C@@]4(C)[C@]1(C)CC3)=Cc1ccccc12 | 19 | 25 | 21.8 | 24.2 | 27.1 | 28.5 | –
4 | CC[N+]1(CC)CN2C(=N1)C(C(=O)[O-])=Cc1ccccc12 | – | – | – | – | – | – | Not Active
5 | CC[N+]1(CC)CN2C(=N1)C(C(=O)NCCNC(=O)[C@]13CC[C@@H](C)[C@H](C)[C@H]1C1=CC[C@@H]4[C@@]5(C)CC[C@H](OC(C)=O)C(C)(C)[C@@H]5CC[C@@]4(C)[C@]1(C)CC3)=Cc1ccccc12 | 13.8 | 22.1 | 11.7 | 11.2 | 10.2 | 3.6 | –
6 | CC[N+]1(CC)CN2C(=N1)C(C(=O)N1CCN(C(=O)[C@]34CC[C@@H](C(C)=O)[C@@H]3C3=CC[C@@H]5[C@@]6(C)CC[C@H](OC(C)=O)C(C)(C)[C@@H]6CC[C@@]5(C)[C@]3(C)CC4)CC1)=Cc1ccccc12 | 15 | 22.2 | 13.2 | 10.9 | 13.3 | 3 | –
7 | CC[N+]1(CC)CN2C(=N1)C(C(=O)NCCNC(=O)[C@]13CC[C@@H](C(C)=O)[C@@H]1C1=CC[C@@H]4[C@@]5(C)CC[C@H](OC(C)=O)C(C)(C)[C@@H]5CC[C@@]4(C)[C@]1(C)CC3)=Cc1ccccc12 | 16.6 | > 30 | 15.7 | 20.8 | 16.1 | 21.3 | –
8 | COc1cccc2c1C(=O)c1c(O)c3c(c(O)c1C2=O)C[C@@](O)(C(=O)CO)C[C@@H]3O[C@H]1C[C@H](N)[C@H](O)[C@H](C)O1 [DOXORUBICIN] | – | 0.9 | 1.1 | 0.01 | – | 0.4 | –
9 | CC[N+]1(CC)CN2C(=N1)C(C(=O)N1CCN(C(=O)[C@]34CC[C@@H](C)[C@H](C)[C@H]3C3=CC[C@@H]5[C@@]6(C)CC[C@H](OC(C)=O)C(C)(C)[C@@H]6CC[C@@]5(C)[C@]3(C)CC4)CC1)=Cc1ccccc12 | 21.4 | > 30 | 10.2 | 9 | 18.3 | > 30 | –
